Measurements published in ChEMBL document CHEMBL4376902, “CN128: A New Orally Active Hydroxypyridinone Iron Chelator” (J Med Chem, 2020).

Key:
[1] = Binding affinity to Cu2+ ion assessed as affinity constant by spectrophotometric titration method
[2] = Lipophilicity coefficient, logP of the compound in Tris buffer at pH 7.0 (100 mM/n-octanol); type: physicochemical
Method in brief: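 Octanol/water partition measured between n-octanol and 100 mM Tris buffer, pH 7.0.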

[3] = Oral bioavailability in Sprague-Dawley rat at 75 umol/k measured up to 1440 mins by LC/MS/MS analysis; type: ADME, organism-based; settings: in vivo, 75 umol/kg
Method in brief: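 Sprague-Dawley rats (200-250 g, half male, half female, n = 8 per route), fasted about 12 h. Dosed i.v. via tail vein at 75 μmol/kg or orally at 75-600 μmol/kg. Heparinised blood taken 0-1440 min; plasma protein-precipitated with acetonitrile and assayed by LC/MS/MS; bioavailability from oral vs i.v. exposure.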

[4] = Binding affinity to Ni2+ ion assessed as pM value by spectrophotometric titration method
[5] = Binding affinity to Fe2+ ion assessed as affinity constant by spectrophotometric titration method
Method in brief: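 Automated spectrophotometric titration with 0.1 M KOH in 0.1 pH steps, 3 min equilibration per step, 50 mm cuvette, iron complexes at ca. 40 µM. Titrated in competition with metal hydrolysis species up to pH 12.0. Hydrolysis constants taken from critical compilations. Iron spectra fitted over 400–700 nm.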

Mus musculus = assay: Toxicity in mouse assessed as reduction in eosinophils counts at 200 mg/kg, po dosed once daily for 2 months as 5 days per week schedule; settings: in vivo, 120 h

For `Cc1c(O)c(O)cc[n+]1[C@@H](CO)Cc1ccccc1.[Cl-]`, the K [1] was 8.31 pM, the log K [1] was 10.4 and the logD [2] was 0.62. It also gave a bioavailability [3] of 82.6%, a pM [4] of 6.17 and a K [5] of 6.22 pM. For the same compound, the log K [5] was 7.32 and the Activity (Mus musculus) was “Non-Toxic”.
